Reference: ChEMBL document CHEMBL4257442, “An insight into tetrahydro-β-carboline-tetrazole hybrids: synthesis and bioevaluation as potent antileishmanial agents” (Medchemcomm, 2017)

Assays:
[1] = Selectivity index, ratio of CC50 for mouse J774A.1 cells to IC50 for Leishmania donovani MHOM/IN/80/Dd8 amastigote forms infected in mouse J774A.1 cells; format: toxicity, cell-based; settings: read-out: Ratio CC50/IC50
Procedure, shortened: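 SI was calculated as the cytotoxicity CC50 in J-774A.1 cells divided by the anti-amastigote IC50. The amastigote assay used murine macrophages expressing a firefly luciferase reporter, infected with intracellular L. donovani. Each IC50 and CC50 is the average of three independent assays.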

Leishmania donovani [2] = test: Antileishmanial activity against Leishmania donovani MHOM/IN/80/Dd8 amastigotes harboring luciferase reporter gene infected in mouse J774A.1 cells after 72 hrs by Steady-Glo luminescence assay; format: functional, organism-based; settings: MHOM/IN/80/Dd8, J774.A1, 72 h
Procedure, shortened: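 Intracellular L. donovani amastigotes in murine macrophages, with firefly luciferase reporter expression. IC50 is the concentration giving 50% inhibition of parasite growth. Values are the average of three independent assays, given as average ± standard error.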

Leishmania donovani [3] = test: Antileishmanial activity against Leishmania donovani MHOM/IN/80/Dd8 promastigotes harboring luciferase reporter gene after 72 hrs by Steady-Glo luminescence assay; format: functional, organism-based; settings: MHOM/IN/80/Dd8, 72 h
Procedure, shortened: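 Extracellular promastigotes of the L. donovani WHO reference strain MHOM/IN/80/Dd8. IC50 is the concentration giving 50% inhibition of parasite growth. Values are the average of three independent assays, given as average ± standard error.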

[4] = Cytotoxicity against mouse J774A.1 cells after 2 hrs by MTT assay; format: cell-based, J774.A1
Procedure, shortened: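 Mouse macrophage J-774A.1 cells obtained from NCCS, Pune, were used for the in vitro cytotoxicity assay. CC50 is the average of three independent assays, expressed as average ± standard error.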

Leishmania donovani [5] = test: (§1) Antileishmanial activity against Leishmania donovani MHOM/IN/80/Dd8 amastigotes infected in golden hamsters assessed as inhibition of splenic parasite burden at 50 mg/kg, ip for 5 consecutive days initiated after 2 days of biopsy and measured on day 7 post last dose by Giemsa staining-based assay relative to control; format: functional; settings: MHOM/IN/80/Dd8, ip
Procedure, shortened: (§2)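 Golden hamster model infected with L. donovani. Treatment was 50 mg kg–1 given intraperitoneally for 5 consecutive days. Read-out was % inhibition of splenic parasite burden.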

Leishmania donovani [6] = test: as §1, with “28” for “7”; format: functional; settings: MHOM/IN/80/Dd8, ip; procedure, shortened: as §2
[7] = Apparent oral volume of distribution in golden Syrian hamster at 50 mg/kg measured up to 24 hrs by LC-MS/MS analysis; format: ADME, organism-based, Mesocricetus auratus; settings: in vivo
Procedure, shortened: (§3)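 Single oral 50 mg kg–1 dose given to golden Syrian hamsters (n = 5). Compound quantified in serum over time up to 24 h by validated LC-MS/MS with electrospray ionization. Parameters came from non-compartmental analysis of the mean serum concentration–time profile and are reported as mean ± SEM of five animals.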

Leishmania donovani [8] = test: as §1, with “100” for “50”, “po” for “ip”, “28” for “7”; format: functional; settings: MHOM/IN/80/Dd8, po
[9] = Cmax in golden Syrian hamster at 50 mg/kg, po measured up to 24 hrs by LC-MS/MS analysis; format: ADME, organism-based, Mesocricetus auratus; set-up: dose 50 mg/kg, route oral; settings: in vivo; procedure, shortened: as §3
[10] = MRT in golden Syrian hamster at 50 mg/kg, po measured up to 24 hrs by LC-MS/MS analysis; format: ADME, organism-based, Mesocricetus auratus; settings: in vivo; procedure, shortened: as §3
[11] = Tmax in golden Syrian hamster at 50 mg/kg, po measured up to 24 hrs by LC-MS/MS analysis; format: ADME, organism-based, Mesocricetus auratus; settings: in vivo; procedure, shortened: as §3
[12] = Apparent oral clearance in golden Syrian hamster at 50 mg/kg measured up to 24 hrs by LC-MS/MS analysis; format: ADME, organism-based, Mesocricetus auratus; settings: in vivo; procedure, shortened: as §3
Leishmania donovani [13] = test: as §1, with “100” for “50”, “po” for “ip”; format: functional; settings: MHOM/IN/80/Dd8, po
[14] = AUClast in golden Syrian hamster at 50 mg/kg, po measured up to 24 hrs by LC-MS/MS analysis; format: ADME, organism-based, Mesocricetus auratus; set-up: time < 24 hr, dose 50 mg/kg, route oral; settings: in vivo; procedure, shortened: as §3
Leishmania donovani [15] = test: as §1, with “30” for “50”, “po” for “ip”; format: functional; settings: MHOM/IN/80/Dd8, po

Row | Structure (SMILES) | selectivity ratio [1] | IC50 (Leishmania donovani [2]) [µM] | IC50 (Leishmania donovani [3]) [µM] | CC50 at 2 h [4] [µM] | also measured
1 | CC(C)(C)n1nnnc1C(c1ccc(C#N)cc1)N1CCc2c([nH]c3ccccc23)C1 (configuration not stated) | 9 | 16.4 | 2.82 | 150 | 
2 | Fc1ccc(C(c2nnnn2C2CCCCC2)N2CCc3c([nH]c4ccccc34)C2)cc1 (configuration not stated) |  | ≥ 25 | 14.5 |  | 
3 | COc1ccc(C(c2nnnn2C2CCCCC2)N2CCc3c([nH]c4ccccc34)C2)cc1 (configuration not stated) |  | ≥ 50 | 20.4 |  | 
4 | CC(C)(C)n1nnnc1C(c1ccc([N+](=O)[O-])cc1)N1CCc2c([nH]c3ccccc23)C1 (configuration not stated) | 37 | 3.78 | 0.59 | 140 | inhibition in vivo at 50 mg/kg (Leishmania donovani [5]): 20.4%; inhibition in vivo at 50 mg/kg (Leishmania donovani [6]): 19.6%
5 | COc1cc(C(c2nnnn2C(C)(C)C)N2CCc3c([nH]c4ccccc34)C2)cc(OC)c1OC (configuration not stated) |  | ≥ 50 | 23.5 |  | 
6 | Brc1ccc(C(c2nnnn2C2CCCCC2)N2CCc3c([nH]c4ccccc34)C2)cc1 (configuration not stated) |  | ≥ 50 | 16.5 |  | 
7 | CC(C)(C)n1nnnc1C(c1ccc(Cl)cc1)N1CCc2c([nH]c3ccccc23)C1 (configuration not stated) | 2 | 14.2 | 3.45 | 37 | 
8 | Clc1ccc(C(c2nnnn2C2CCCCC2)N2CCc3c([nH]c4ccccc34)C2)cc1 (configuration not stated) | 17 | 2.08 | 2.89 | 35.5 | 
9 | CC(C)(C)n1nnnc1C(c1ccc(F)cc1)N1CCc2c([nH]c3ccccc23)C1 (configuration not stated) | 3 | 17.5 | 2.71 | 48.8 | 
10 | COc1cc(C(c2nnnn2C2CCCCC2)N2CCc3c([nH]c4ccccc34)C2)cc(OC)c1OC (configuration not stated) | 23 | 1.57 | 2.81 | 36 | Vd/F [7]: 652 L/kg; inhibition in vivo at 100 mg/kg (Leishmania donovani [8]): 77.5%; inhibition in vivo at 50 mg/kg (Leishmania donovani [5]): 75%; Cmax [9]: 76.2 to 83.5 ng/mL; MRT [10]: 10.2 h; Tmax [11]: 1.6 to 8 h; CL/F [12]: 720 mL/min/kg; inhibition in vivo at 100 mg/kg (Leishmania donovani [13]): 50.9%; inhibition in vivo at 50 mg/kg (Leishmania donovani [6]): 88.9%; AUC(0-t) at 24 h [14]: 844 ng·h/mL
11 | CC(C)(C)n1nnnc1C(c1cccc([N+](=O)[O-])c1)N1CCc2c([nH]c3ccccc23)C1 (configuration not stated) | 39 | 3.86 | 4.91 | 150 | inhibition in vivo at 50 mg/kg (Leishmania donovani [5]): 4.83%; inhibition in vivo at 50 mg/kg (Leishmania donovani [6]): 2.92%
12 | N#Cc1ccc(C(c2nnnn2C2CCCCC2)N2CCc3c([nH]c4ccccc34)C2)cc1 (configuration not stated) |  | ≥ 50 | ≥ 100 |  | 
13 | COc1ccc(C(c2nnnn2C(C)(C)C)N2CCc3c([nH]c4ccccc34)C2)cc1 (configuration not stated) | 10 | 4.32 | 1.14 | 42 | 
14 | O=[N+]([O-])c1ccc(C(c2nnnn2C2CCCCC2)N2CCc3c([nH]c4ccccc34)C2)cc1 (configuration not stated) |  | ≥ 50 | 31 |  | 
15 | COc1ccc(C(c2nnnn2C(C)(C)C)N2CCc3c([nH]c4ccccc34)C2)cc1OC (configuration not stated) | 8 | 16 | 5.71 | 138 | 
16 | Clc1ccccc1C(c1nnnn1C1CCCCC1)N1CCc2c([nH]c3ccccc23)C1 (configuration not stated) |  | ≥ 50 | ≥ 100 |  | 
17 | CC(C)c1ccc(C(c2nnnn2C(C)(C)C)N2CCc3c([nH]c4ccccc34)C2)cc1 (configuration not stated) | 7 | 17.6 | 3.56 | 130 | 
18 | CC(C)(C)n1nnnc1C(c1ccccc1)N1CCc2c([nH]c3ccccc23)C1 (configuration not stated) | 27 | 5.41 | 4.07 | 146 | inhibition in vivo at 50 mg/kg (Leishmania donovani [5]): 4.05%; inhibition in vivo at 50 mg/kg (Leishmania donovani [6]): 3.79%
19 | COc1ccc(C(c2nnnn2C2CCCCC2)N2CCc3c([nH]c4ccccc34)C2)cc1OC (configuration not stated) | 13 | 3.31 | 1.2 | 41.9 | 
20 | CC(C)(C)n1nnnc1C(c1ccc(Br)cc1)N1CCc2c([nH]c3ccccc23)C1 (configuration not stated) | 38 | 3.77 | 1.58 | 144 | inhibition in vivo at 50 mg/kg (Leishmania donovani [5]): 33.7%; inhibition in vivo at 50 mg/kg (Leishmania donovani [6]): 53.1%
21 | CCCCCCCCCCCCCCCCOP(=O)([O-])OCC[N+](C)(C)C [MILTEFOSINE] | 1.48 |  |  | 12.4 | inhibition in vivo at 30 mg/kg (Leishmania donovani [15]): 98.1%
